Laboratory results as given in ChEMBL document CHEMBL1817573, “Synthesis, structure elucidation, determination of the lipophilicity and identification of antitumour activities in vitro of novel 3-(2-furanyl)-8-aryl-7,8-dihydroimidazo[2,1-c][1,2,4]triazin-4(6H)-ones with a low cytotoxicity towards normal human skin fibroblast cells” (Bioorg Med Chem, 2011).

What was measured:
T47D [1] = assay: Growth inhibition of human T47D cells at 50 ug/ml after 24 hrs by spectrophotometric analysis; format: functional; details: read-out: GI
Method in brief: (§1)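 Normal primary human skin fibroblasts (HSF), HeLa (ECACC 93021013) and T47D (ECACC 85102201) were each seeded at 10⁴ cells/mL. Compounds were predissolved in DMSO and tested at a single 50 µg/mL (about 0.14–0.18 mM). Cultures were incubated at 37 °C, 5% CO₂, 90% humidity for 24, 48 or 72 h, and percent growth inhibition was read spectrophotometrically.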

[2] = Growth inhibition of human HSF cells at 50 ug/ml after 72 hrs by spectrophotometric analysis; format: cell-based; details: read-out: GI; method in brief: as §1
HeLa [3] = assay: Growth inhibition of human HeLa cells at 50 ug/ml after 48 hrs by spectrophotometric analysis; format: functional; details: read-out: GI; method in brief: as §1
[4] = Lipophilicity, log Kw of the compound in methanol-water mixture by RP-HPLC; format: physicochemical
Method in brief: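 Isocratic RP-HPLC on a C18 column (150 × 4.6 mm, 5 µm) at 22 °C, 1 mL/min, DAD detection. Mobile phases were methanol (30–80%), 20% acetate buffer pH 3.5 (0.2 M acetate, pH measured in aqueous solution) and 0.01 M/L octane-1-sulfonic acid sodium salt. log kw was extrapolated with the Snyder–Soczewiński equation.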

HeLa [5] = assay: Growth inhibition of human HeLa cells at 50 ug/ml after 24 hrs by spectrophotometric analysis; format: functional; details: read-out: GI; method in brief: as §1
T47D [6] = assay: Growth inhibition of human T47D cells at 50 ug/ml after 48 hrs by spectrophotometric analysis; format: functional; details: read-out: GI; method in brief: as §1
[7] = Growth inhibition of human HSF cells at 50 ug/ml after 48 hrs by spectrophotometric analysis; format: cell-based; details: read-out: GI; method in brief: as §1
[8] = Growth inhibition of human HSF cells at 50 ug/ml after 24 hrs by spectrophotometric analysis; format: cell-based; details: read-out: GI; method in brief: as §1
T47D [9] = assay: Growth inhibition of human T47D cells at 50 ug/ml after 72 hrs by spectrophotometric analysis; format: functional; details: read-out: GI; method in brief: as §1
HeLa [10] = assay: Growth inhibition of human HeLa cells at 50 ug/ml after 72 hrs by spectrophotometric analysis; format: functional; details: read-out: GI; method in brief: as §1
T47D [11] = assay: Antitumor activity against human T47D cells after 72 hrs by spectrophotometric analysis; format: functional, cell-based
Method in brief: (§2)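 Cancer lines were HeLa (ECACC 93021013, cervix epitheloid carcinoma) and T47D (ECACC 85102201, breast carcinoma). Cells were seeded at 10⁴ cells/mL, treated with compounds dissolved in DMSO, and incubated at 37 °C, 5% CO₂, 90% humidity for 24, 48 or 72 h. Read-out was the BrdU assay, and IC50 was calculated from dose–response curves.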

HeLa [12] = assay: Antitumor activity against human HeLa cells after 48 hrs by spectrophotometric analysis; format: functional, cell-based; method in brief: as §2
T47D [13] = assay: Antitumor activity against human T47D cells after 24 hrs by spectrophotometric analysis; format: functional, cell-based; method in brief: as §2
HeLa [14] = assay: Antitumor activity against human HeLa cells after 24 hrs by spectrophotometric analysis; format: functional, cell-based; method in brief: as §2
HeLa [15] = assay: Antitumor activity against human HeLa cells after 72 hrs by spectrophotometric analysis; format: functional, cell-based; method in brief: as §2
T47D [16] = assay: Antitumor activity against human T47D cells after 48 hrs by spectrophotometric analysis; format: functional, cell-based; method in brief: as §2

Row | SMILES | inhibition of growth at 50 µg/mL (T47D [1]) [%] | inhibition at 72 h, 50 ug/ml [2] [%] | inhibition of growth at 50 µg/mL (HeLa [3]) [%] | logKw [4] | inhibition of growth at 50 µg/mL (HeLa [5]) [%] | inhibition of growth at 50 µg/mL (T47D [6]) [%] | inhibition at 48 h, 50 ug/ml [7] [%] | inhibition at 24 h, 50 ug/ml [8] [%] | inhibition of growth at 50 µg/mL (T47D [9]) [%] | inhibition of growth at 50 µg/mL (HeLa [10]) [%] | IC50 (T47D [11]) [µM] | IC50 (HeLa [12]) [µM] | IC50 (T47D [13]) [µM] | IC50 (HeLa [14]) [µM] | IC50 (HeLa [15]) [µM] | IC50 (T47D [16]) [µM]
1 | Cc1ccc(N2CCn3c2nnc(-c2ccco2)c3=O)cc1 | 40 | 50 | 50 | 3.27 | 50 | 60 | 50 | 30 | 80 | 80 |  |  |  |  |  | 
2 | COc1ccccc1N1CCn2c1nnc(-c1ccco1)c2=O | 0 | 5 | 35 | 2.54 | 25 | 30 | 0 | 0 | 70 | 80 |  |  |  |  |  | 
3 | O=c1c(-c2ccco2)nnc2n1CCN2c1ccccc1 | 50 | 60 | 75 | 2.64 | 50 | 85 | 50 | 50 | 95 | 100 | 100 | 130 | 180 | 180 | 100 | 110
4 | O=c1c(-c2ccco2)nnc2n1CCN2c1ccc(Cl)c(Cl)c1 | 10 | 80 | 50 | 4.01 | 50 | 20 | 50 | 0 | 40 | 95 |  |  |  |  |  | 
5 | O=c1c(-c2ccco2)nnc2n1CCN2c1ccc(Cl)cc1 | 0 | 90 | 75 | 3.45 | 50 | 15 | 80 | 50 | 15 | 90 |  |  |  |  |  | 
6 | Cc1cccc(N2CCn3c2nnc(-c2ccco2)c3=O)c1C | 0 | 0 | 75 | 3 | 60 | 15 | 0 | 0 | 25 | 90 |  |  |  |  |  | 
7 | O=c1c(-c2ccco2)nnc2n1CCN2c1cccc(Cl)c1 | 20 | 75 | 80 | 3.45 | 80 | 50 | 60 | 25 | 80 | 95 |  |  |  |  |  | 
8 | O=c1c(-c2ccco2)nnc2n1CCN2c1c(Cl)cccc1Cl | 10 | 15 | 80 | 2.97 | 80 | 20 | 15 | 10 | 25 | 95 |  |  |  |  |  | 
9 | Cc1ccccc1N1CCn2c1nnc(-c1ccco1)c2=O | 25 | 0 | 25 | 2.48 | 25 | 50 | 0 | 0 | 75 | 50 |  |  |  |  |  | 
10 | COc1ccc(N2CCn3c2nnc(-c2ccco2)c3=O)cc1 | 50 | 60 | 80 | 2.89 | 80 | 70 | 50 | 10 | 80 | 95 |  |  |  |  |  | 
11 | O=c1c(-c2ccco2)nnc2n1CCN2c1ccccc1Cl | 5 | 20 | 80 | 2.78 | 80 | 15 | 20 | 10 | 25 | 100 | > 160 | 110 | > 160 | 110 | 90 | > 160
